# Results published in ChEMBL document CHEMBL3091336, “Analogs of the Allosteric Heat Shock Protein 70 (Hsp70) Inhibitor, MKT-077, as Anti-Cancer Agents” (ACS Med Chem Lett, 2013).
# The source made the active and inactive calls. The rule behind the calls is not given here.
# Experiments:
# MCF7 [1] = assay: Upregulation of Hsp90 protein expression in human MCF7 cells at 0.6 to 10 uM after 24 hrs by Western blot analysis; format: functional, cell-based
# Procedure, shortened: (§1)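 MCF7 and MDA-MB-231 cells treated for 24 h across a range of concentrations. Lysates Western blotted for p53, Akt1, Raf1, Hsp70 and Hsp90. Representative of triplicate experiments.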
# MCF7 [2] = assay: Upregulation of Hsp70 protein expression in human MCF7 cells at 0.6 to 10 uM after 24 hrs by Western blot analysis; format: functional, cell-based; procedure, shortened: as §1
# MDA-MB-231 [3] = assay: Upregulation of Hsp90 protein expression in human MDA-MB-231 cells at 0.6 to 10 uM after 24 hrs by Western blot analysis; format: functional, cell-based; procedure, shortened: as §1
# MDA-MB-231 [4] = assay: Upregulation of Hsp70 protein expression in human MDA-MB-231 cells at 0.6 to 10 uM after 24 hrs by Western blot analysis; format: functional, cell-based; procedure, shortened: as §1
# MCF7 [5] = assay: Inhibition of HSP70 in human MCF7 cells assessed as induction of […] p53 level at 5 to 10 uM after 24 hrs by Western blot analysis; format: cell-based; procedure, shortened: as §1
# MCF7 [6] = assay: Inhibition of HSP70 in human MCF7 cells assessed as reduction of Raf level at 0.6 to 10 uM after 24 hrs by Western blot analysis; format: cell-based
# Procedure, shortened: (§2)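 MCF7 or MDA-MB-231 cells treated for 24 h across a range of concentrations. Lysates probed by Western blot for the Hsp70 clients p53, Akt1 and Raf1, alongside Hsp70 and Hsp90. Blots are representative of experiments run in triplicate.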
# MCF7 [7] = assay: Inhibition of HSP70 in human MCF7 cells assessed as reduction of Akt1 level at 0.6 to 10 uM after 24 hrs by Western blot analysis; format: cell-based; procedure, shortened: as §2
# MDA-MB-231 [8] = assay: Inhibition of HSP70 in human MDA-MB-231 cells assessed as reduction of Raf level at 0.6 to 10 uM after 24 hrs by Western blot analysis; format: cell-based; procedure, shortened: as §2
# MDA-MB-231 [9] = assay: Inhibition of HSP70 in human MDA-MB-231 cells assessed as reduction of Akt1 level at 0.6 to 10 uM after 24 hrs by Western blot analysis; format: cell-based; procedure, shortened: as §2
# [10] = Selectivity ratio of EC50 for C57BL/6 mouse MEF to EC50 for human MDA-MB-231 cells; format: ADME; conditions: C57BL/6, mouse and human, mouse embryonic fibroblasts (MEF) versus MDA-MB-231 cells
# Procedure, shortened: (§3)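 Antiproliferative EC50 values measured by MTT assay in mouse embryonic fibroblasts and in the breast cancer line (MCF7 or MDA-MB-231), averaged over triplicate experiments, error SEM. Selectivity taken as the ratio of fibroblast EC50 to cancer-cell EC50.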
# [11] = Selectivity ratio of EC50 for C57BL/6 mouse MEF to EC50 for human MCF-7 cells; format: ADME, cell-based; conditions: C57BL/6, mouse and human, mouse embryonic fibroblasts (MEF) versus MCF-7 cells; read-out: Ratio EC50; procedure, shortened: as §3
# [12] = Half life in mouse liver microsomes at 1 uM incubated for 15 mins prior to beta-NADPH addition by LC-MS/MS analysis; format: ADME, Microsome; conditions: microsomes, 0.25 h, 1 µM
# Procedure, shortened: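 Compounds at 1 μM incubated with mouse liver microsomes. Degradation followed by LC–MS and reported as half-life.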
# MEF = assay: Cytotoxicity against C57BL/6 mouse MEF assessed as growth inhibition after 72 hrs by MTT assay; format: cell-based; conditions: C57BL/6, MEF
# Procedure, shortened: (§4)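 Antiproliferative activity measured by MTT assay. EC50 is the average of triplicate experiments, with error as SEM.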
# MCF7 [13] = assay: Cytotoxicity against human MCF7 cells assessed as growth inhibition after 72 hrs by MTT assay; format: functional, cell-based; conditions: MCF7, 72 h; procedure, shortened: as §4
# MDA-MB-231 [14] = assay: Cytotoxicity against human MDA-MB-231 cells assessed as growth inhibition after 72 hrs by MTT assay; format: functional, cell-based; conditions: MDA-MB-231, 72 h; procedure, shortened: as §4
compound,measurement,setting,value
CCn1c(=O)/c(=C2\Sc3cccc(F)c3N2C)s/c1=C\c1scc[n+]1Cc1ccccc1.[Cl-],Activity,MCF7 [1],inactive
same,Activity,MCF7 [2],inactive
same,Activity,MDA-MB-231 [3],inactive
same,Activity,MDA-MB-231 [4],inactive
same,inhibition,MCF7 [5],Active
same,inhibition,MCF7 [6],25%
same,inhibition,MCF7 [7],25%
same,inhibition,MDA-MB-231 [8],25%
same,inhibition,MDA-MB-231 [9],25%
same,selectivity ratio,[10],21
same,selectivity ratio,[11],8
same,t1/2,[12],ND(Insoluble)
same,EC50,MEF,8.3 µM
same,EC50,MCF7 [13],1000 nM
same,EC50,MDA-MB-231 [14],400 nM
